Most compounds without a hit are left out; they make up all but 3.3% or so of the library.
TDP2 absorb: human TDP2 enzyme inhibitors, primary screen, biochemical, epi absorbance, recombinant enzyme; Tyrosyl-DNA phosphodiesterase 2 (Homo sapiens), O95551; T5PNP hydrolysis, p-nitrophenol absorbance 415 nm; inhibition, % at 12.8 µM; actives 0.34% (n = 370,000); AID 720702, 2013;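 active = inhibition above the mean of all tested compounds plus 3 SD, set per campaign, cut at about 25% in these data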;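 also: 0% = DMSO with enzyme and 100% = buffer with substrate but no TDP2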
Target sequence (O95551 whole entry, looked up): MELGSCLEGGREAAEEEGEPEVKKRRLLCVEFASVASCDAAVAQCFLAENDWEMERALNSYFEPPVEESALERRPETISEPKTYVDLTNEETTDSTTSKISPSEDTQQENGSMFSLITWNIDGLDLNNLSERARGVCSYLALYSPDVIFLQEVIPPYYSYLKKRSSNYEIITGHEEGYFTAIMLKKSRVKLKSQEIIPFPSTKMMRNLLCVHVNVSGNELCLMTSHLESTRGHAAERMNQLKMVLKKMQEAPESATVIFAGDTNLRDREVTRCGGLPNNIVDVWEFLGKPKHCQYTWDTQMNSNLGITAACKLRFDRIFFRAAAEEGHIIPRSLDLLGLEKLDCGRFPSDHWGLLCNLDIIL
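System: recombinant human TDP2 / Amount: 120 nM TDP2 per well / Also added: 5 mM T5PNP chromogenic substrate / Doses: 12.8 µM single point, 1% DMSO / Incubation: 2 h at 37 °C / Detection: p-Nitrophenol epi absorbance / Evaluation: % inhibition relative to enzyme-containing and enzyme-free wells / Repeats: singlicate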
LEDGF integ inh: blockers of LEDGF/p75-dependent integrase strand transfer – biochemical, TR-FRET, high throughput, primary screen. HIV-1 integrase (with human LEDGF/p75). TR-FRET IN-LEDGF/p75 DNA integration, Eu/Cy5. inhibition, % at 3.7 µM. actives 0.64% (n = 370,000);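 active = inhibition above the screen-wide mean plus 3 SD, cut at about 13% in these data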;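 also: signal is the Cy5 over europium emission ratio at 671 and 618 nm; 0% = plate median of compound wells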
UHRF1 MBD2 ctr: UHRF1 methylated DNA binding inhibitors, primary screen, counter-screen for MBD2 inhibitor project, biochemical, TR-FRET, human UHRF1, single concentration; inhibition, % at 4.4 µM; UHRF1 binding to methylated oligo; actives 0.75% (n = 370,000); E3 ubiquitin-protein ligase UHRF1 (Homo sapiens), Q96T88;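 also: UHRF1 SRA domain binding a hemimethylated CpG hairpin DNA probe; 0% = median of test compound wells and 100% = reference inhibitor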
PRMT1 inh: PRMT1 methyltransferase inhibitors, primary screen, biochemical, fluorescence polarization. Protein arginine N-methyltransferase 1 (Homo sapiens), Q99873. recombinant PRMT1, activity-based probe fluorescence polarization. inhibition, % at 2.79 µM. actives 1.3% (n = 370,000). AID 652257, 2013;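 active = inhibition above about 21% made by adding two undisclosed values, limit read from the data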
MBD2 DNA inh: inhibitors of MBD2 binding to methylated DNA, primary screen, biochemical, TR-FRET, DNA-binding domain, human; actives 0.31% (n = 370,000); Methyl-CpG-binding domain protein 2 (Homo sapiens), Q9UBB5; MBD2 binding to methylated oligonucleotide; AID 686964, 2013; inhibition, % at 4.4 µM; in the data active = inhibition above about 13%
SIAE inh: human SIAE inhibitors, primary screen, biochemical, fluorescence polarization, FP-Rh probe, 1536-well HTS; inhibition, % at 9.66 µM; Sialate O-acetylesterase (Homo sapiens), Q9HAT2; SIAE FP-Rh probe binding; actives 0.69% (n = 370,000);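 active = inhibition above a cutoff: mean of compounds within the control limits plus 3 SD of those, cut at about 17% in these data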;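 also: 0% = plate median of compound wells and 100% = probe without SIAE protein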
UHRF1 DNA bind: UHRF1 methylated DNA binding inhibitors, counter-screen for MBD2 inhibitor project, biochemical, TR-FRET, human UHRF1 | shares compounds with MBD2 DNA inh | actives 25% (n = 1,000) | inhibition, % at 4.4 µM | AID 720530, 2013 | UHRF1 binding to methylated oligonucleotide;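 also: UHRF1 SRA domain binding a labeled hemimethylated CpG hairpin DNA; 0% = vehicle only and 100% = reference inhibitor with vehicle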
MBD2 confirm: inhibitors of MBD2 binding to methylated DNA, confirmation, biochemical, TR-FRET, DNA-binding domain, human; shares compounds with MBD2 DNA inh; TR-FRET MBD2-DBD binding to methylated oligonucleotide; inhibition, % at 4.4 µM; actives 26% (n = 1,000); AID 720531, 2013; in the data active = inhibition above about 14%
* hit, by the source's call; . = not tested or not shown. Rule as the data show it, unless noted: active = inhibition above about 21%; inactive = the rest.

SMILES | TDP2 absorb | LEDGF integ inh | UHRF1 MBD2 ctr | PRMT1 inh | MBD2 DNA inh | SIAE inh | UHRF1 DNA bind | MBD2 confirm
CCc1ccc(NC(=O)CCCN2C(=S)NC(C)(C)CC2C)cc1 (stereo not drawn) | -14 | 4 | 2 | -2 | 19* | -1 | 3 | 3
C=CCCC1CN(Cc2ccco2)S(=O)(=O)c2c(F)cccc2O1 (stereo not drawn) | -14 | 8 | -1 | 2 | -7 | 4 | . | .
COC(=O)c1ccccc1NC(=O)CSc1nc(O)cc(=O)n1C1CCCC1 | -3 | 13 | 24* | 16 | 13* | 6 | 5 | 2
C[C@H](NC(=O)c1cc2c(cn1)[nH]c1ccccc12)C(=O)O | 1 | -3 | 1 | 19 | 42* | 1 | 3 | 3
O=C(CN1CCOCC1)NCCC12CC3CC(CC(C3)C1)C2 | -6 | -2 | 4 | 4 | 14* | -2 | 2 | 4
CC(C)c1cc(C(C)C)c(S(=O)(=O)NCC(=O)N2CCN(c3ncccn3)CC2)c(C(C)C)c1 | -10 | 0 | 0 | -9 | -3 | 9 | . | .
CC(=O)Nc1cc(-c2cccc(C(=O)N(C)C)c2)cn2c(-c3ccc(C(C)=O)cc3)cnc12 | 5 | -2 | -3 | 0 | 14* | -3 | 8 | 5
COc1cccc(NC(=O)CCC2CCN(C(=O)c3cccc(NC(C)=O)c3)CC2)c1 | 5 | 1 | 2 | 0 | 36* | 0 | 5 | 2
Cc1ccc(Nc2nc(N)c([N+](=O)[O-])c(NCc3ccccc3)n2)cc1 | -21 | -2 | 0 | -1 | -1 | 4 | . | .
Cc1ccc(Cn2cc(COC(=O)N3CCOCC3)nn2)cc1 | 8 | 5 | 1 | -6 | -1 | 1 | . | .
NC(=O)C1=C(N)c2ccccc2C1c1ccccc1 (stereo not drawn) | -5 | -5 | 1 | 5 | 32* | 7 | 2 | 1
CN=c1scc(-c2cccs2)n1/N=C/c1ccccc1O | 3 | -3 | 0 | -2 | 0 | 9 | . | .
CN(CCO)c1ccc2c(c1)Oc1ccccc1CN(Cc1cn(Cc3ccc(F)cc3)nn1)S2(=O)=O | -2 | 4 | 5 | -3 | 2 | 5 | . | .
CC1(C)C2CCC1(C)C(Nc1ccccc1)C2 (stereo not drawn) | 9 | -3 | -1 | -1 | 5 | 9 | . | .
CCOc1ccccc1NC=C1C(=O)OC(C)(C)OC1=O | -1 | -4 | 3 | 4 | 13* | -3 | 6 | 3
COc1cc2cc(C(c3nnnn3C3CCCC3)N3CCCCC3)c(=O)[nH]c2cc1OC (stereo not drawn) | -1 | -2 | 16 | 0 | 0 | 11 | . | .
COC(=O)[C@]12C[C@H](CC(=O)N3CCN(C(=O)C4CC4)CC3)C(=O)N(Cc3ccc(Cl)cc3Cl)C1=C[C@H](COCc1ccccc1)O[C@@H]2C | -7 | -2 | 0 | 2 | 4 | -3 | . | .
OC[C@H]1CC[C@@H]2O[C@H](CCc3ccc(-c4ccc(F)cc4)cc3)[C@H](n3cc(C4CC4)nn3)C[C@@H]2O1 | 0 | 6 | 4 | -5 | 6 | 0 | . | .
COC(=O)N1CC(=O)N(OC)C1c1ccc(Cl)cc1Cl (stereo not drawn) | 2 | 6 | 25* | 4 | 15* | -3 | 11 | 4
O=C(OC12CCCN(C1)/C(=C/c1ccccc1)C2)c1ccc(Cl)cc1 (stereo not drawn) | 2 | 3 | -4 | -5 | -3 | -1 | . | .
CS(=O)(=O)Nc1cccc(NC(=O)c2ccc(-n3ccnc3)c3ccoc23)c1 | -4 | 9 | 18 | 0 | 14* | 4 | 13 | 13
O=C1CCCCC1Nc1ccc(Br)cc1 (stereo not drawn) | 8 | -1 | 21* | 3 | 13* | 6 | 2 | 1
Cc1cnc(C(=O)OCC(=O)NC2CCCCC2)cn1 | 1 | -1 | -1 | 0 | 2 | 0 | . | .
COc1ccc2ccccc2c1C1CC(=O)N2CN(C)CSC2=C1C#N (stereo not drawn) | 16 | 7 | -5 | 20 | -3 | -6 | . | .
O=[N+]([O-])c1ccc(N2CCN(Cc3ccccc3)CC2)s1 | 10 | 2 | -19 | -5 | -16 | 1 | . | .
SMILES | TDP2 absorb | LEDGF integ inh | UHRF1 MBD2 ctr | PRMT1 inh | MBD2 DNA inh | SIAE inh | UHRF1 DNA bind | MBD2 confirm
CCc1ccccc1NC(=O)CC1CS(=O)(=O)CC1CC(=O)Nc1ccccc1CC (stereo not drawn) | 1 | 1 | 1 | 1 | 9 | 1 | . | .
CN(C)CCCn1c(=S)[nH]c2ccccc2c1=O | -2 | -2 | 9 | 12 | 7 | -3 | . | .
Cc1cc(-c2ccccc2)n(-c2ccccc2)n1 | -4 | -2 | -2 | -3 | 0 | 3 | . | .
Cc1cnc(C(=O)Nc2c(-c3ccccc3)[nH][nH]c2=O)cn1 | -4 | -1 | -4 | 11 | -1 | 2 | . | .
COc1ccc(Cc2c(C3CCCCC3)nc3ccc(C)cn23)c(C)c1 | 1 | -1 | 25* | 2 | 18* | 0 | 5 | 6
Cc1c(C(=O)N2CCN(CCc3ccccn3)CC2)oc2ccc(F)cc12 | 2 | -3 | 0 | -4 | -1 | -4 | . | .
O=C(CSc1nc2ccsc2c(=O)n1CC1CCC(C(=O)O)CC1)c1ccc(Cl)cc1 (stereo not drawn) | -7 | -1 | 14 | -2 | 19* | 2 | 16 | 10
COc1ccccc1N1CCN(/N=C/c2cccc(O)c2)CC1 | 10 | -3 | -2 | -3 | 4 | 4 | . | .
CC1CCc2c(sc(NC(=O)c3ccco3)c2C(=O)O)C1 (stereo not drawn) | -10 | -1 | 3 | -1 | -3 | 2 | . | .
O=C(O)c1cccc(Sc2cc(Cl)ccc2C(=O)O)c1 | 6 | 2 | 20 | 4 | 13* | 0 | 6 | 9

Source: PubChem BioAssay (The Scripps Research Institute Molecular Screening Center)
